Assays:
MS2 coat protein [1] = assay: apparent Kd, MS2 coat protein; higher = weaker binding; RNA-MaP array; theophylline 2 mM where present
In short: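 Stalled E. coli RNA polymerase transcribed each design on Illumina sequencing-chip clusters. The clusters were titrated with SNAP-549-labelled MS2 coat protein, starting at 0.7 or 1.5 nM and doubling up to 3 µM, first without ligand and then with constant ligand, in 100 mM Tris-HCl pH 7.5, 80 mM KCl, 4 mM MgCl2, BSA, DTT, yeast tRNA and Tween-20. Green signal was normalised to red-channel RNA signal and to the control-cluster median Fmax. The apparent Kd is the median of filtered binding-curve fits made for each cluster.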

MS2 coat protein [2] = assay: apparent Kd, MS2 coat protein; higher = weaker binding; RNA-MaP array
In short: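 Fluorescently labeled MS2 coat protein, from 1.5 nM to 3 μM, was incubated at room temperature with designed RNAs transcribed on an Illumina sequencing chip from sequenced DNA templates. Times ran from 0.8–1.5 h at the lowest concentrations to 10–20 min at the highest, in Tris-HCl pH 7.5 buffer with KCl, MgCl2, BSA, DTT, tRNA and Tween20, with or without input ligand. Each apparent Kd is the median of per-cluster binding-curve fits, and designs with fewer than 10 measured clusters were excluded.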

[3] = designed as: ON switch for theophylline, no ligand
[4] = ligand present: theophylline, designed as: ON switch for theophylline
[5] = designed as: OFF switch for theophylline, no ligand
[6] = ligand present: theophylline, designed as: OFF switch for theophylline
[7] = designed as: ON switch for flavin mononucleotide, no ligand
[8] = ligand present: flavin mononucleotide, designed as: ON switch for flavin mononucleotide
[9] = designed as: OFF switch for flavin mononucleotide, no ligand
[10] = ligand present: flavin mononucleotide, designed as: OFF switch for flavin mononucleotide

## GCACCAGGUACGGAUACCAGCUGCCCGAGAUACAUGAGGAUCACCCAUGUGACCUGGUUUAGCCCUUGGCAGCUGUACCUGGUGC
MS2 coat protein [1]; [3]
  apparent Kd: 13.6 nM
MS2 coat protein [1]; [4]
  apparent Kd: 9.99 nM

## AAGGGAGAAUCAGAUACCAGAGUAAGAUGGCAUGAUAAUUACAUGAGGAUCACCCAUGUACUCCCUUGGCAGCUGACAAUAUAUU
MS2 coat protein [1]; [5]
  apparent Kd: 10.2 nM
MS2 coat protein [1]; [6]
  apparent Kd: 12.2 nM

## CGAUGAUGAAGGGAUACCAGAAAUGGUAUUCCUUUAUUUCUUACAUGAGGAUCACCCAUGUUCCCUUGGCAGCUUUUUAUCAUCG
MS2 coat protein [1]; [5]
  apparent Kd: 75.7 nM
MS2 coat protein [1]; [6]
  apparent Kd: 117 nM

## CAACAAGUAACUGAUACCAGUGUACUGACAUGAGGAUCACCCAUGUUGGGUUUUGUUGUACACCCUUGGCAGCAGAAUCUUGUUG
MS2 coat protein [1]; [5]
  apparent Kd: 60.7 nM
MS2 coat protein [1]; [6]
  apparent Kd: 82.5 nM

## UCAUAUUAGAUAGAUGUAAGGUAUCAUGAUACCAGUAGAUAAUUAUACCCUUGGCAGCAUAACAUGAGGAUCACCCAUGUACAUG
MS2 coat protein [1]; [5]
  apparent Kd: 21.3 nM
MS2 coat protein [1]; [6]
  apparent Kd: 20.9 nM

## UUUACAUGAGGAUCACCCAUGUUCCAUGAUACCAGACAUGAAAAUGUCCCUUGGCAGCAUGAAUGAUUCAUAGGAUAAUUAUGGG
MS2 coat protein [1]; [3]
  apparent Kd: 98.7 nM
MS2 coat protein [1]; [4]
  apparent Kd: 52.9 nM

## ACAUCCAGGUUAAUCGUGGGCAUACUCGAUACCAGUAUUUUAAUCUACCCUUGGCAGCGACAUGAGGAUCACCCAUGUGCGAUGA
MS2 coat protein [1]; [5]
  apparent Kd: 12.4 nM
MS2 coat protein [1]; [6]
  apparent Kd: 19.3 nM

## UCAAAAUGAUAGAAGGAGGCAAUACUCGCACCUAACAUGAGGAUCACCCAUGUCUGCAGGUUGACCUAGGAUAUAUGCAGUGGA
MS2 coat protein [2]; [7]
  apparent Kd: 14.6 nM
MS2 coat protein [2]; [8]
  apparent Kd: 9.35 nM

## GAAUAAAAUAUAAUAAGAAAACAUGAGGAUCACCCAUGUACAAGAAGGGAGAAACUUAACAUAACUCAGGAUAUUGUUAUAUCA
MS2 coat protein [2]; [7]
  apparent Kd: 28.9 nM
MS2 coat protein [2]; [8]
  apparent Kd: 22.2 nM

## GUCAUUCAAGUGAGGAUAUCUGCGAUGCCGAAAGGAGAGAAGGCACAUGAGGAUCACCCAUGUGGUGUUUAUAU
MS2 coat protein [2]; [9]
  apparent Kd: 34.5 nM
MS2 coat protein [2]; [10]
  apparent Kd: 57.4 nM

## GUCAGGCAACAGAAGGGAGGAUAUAACCGACAUGAGGAUCACCCAUGUGUAAAAGAAACAGUCGCUCAGGAUAUGUUCAACGUG
MS2 coat protein [2]; [7]
  apparent Kd: 15.9 nM
MS2 coat protein [2]; [8]
  apparent Kd: 9.36 nM

## GGUAUCGUAGGAUAUUAAUGUAGCCACAUGAGGAUCACCCAUGUAGUUCUAGUGGACCGUUAAGAAGGACGUGAUC
MS2 coat protein [2]; [9]
  apparent Kd: 66.1 nM
MS2 coat protein [2]; [10]
  apparent Kd: 82.8 nM

## AGUCACAUGAGGAUCACCCAUGUGCCAGAACGAGGACCGGUACGGCCGCCACUCGAGGCGUCCGUCGACAAUAAUGUGAACUGCA
MS2 coat protein [2]; designed as: ON switch for tryptophan, no ligand
  apparent Kd: 10.7 nM
MS2 coat protein [2]; ligand present: tryptophan, designed as: ON switch for tryptophan
  apparent Kd: 12.1 nM

## CUCACCUCGUGGAAGGAUAUACACUUUAGCACAUGAGGAUCACCCAUGUCCGCCGCAAAUCCUAGGUAGAAGGUCCGCAACAUUCG
MS2 coat protein [2]; [7]
  apparent Kd: 23.5 nM
MS2 coat protein [2]; [8]
  apparent Kd: 18 nM

## CAAUGGGAACCAUAUGUUUACAUGAGGAUCACCCAUGUUACAUAGGAUAUCUCGGUUGGGUUCGUAGAGAAGGAUGUAGAGUAG
MS2 coat protein [2]; [9]
  apparent Kd: 5.28 nM
MS2 coat protein [2]; [10]
  apparent Kd: 5.3 nM

## AGGCCCUCACAUGAGGAUCACCCAUGUACGUACGCAGGUGGAAGAAGGCCGGUACAACCUAAUCCGGAGGAUAUUCGAAUUAAC
MS2 coat protein [2]; [9]
  apparent Kd: 372 nM
MS2 coat protein [2]; [10]
  apparent Kd: 199 nM

## GAUUCACAUGAGGAUCACCCAUGUCAGGAUAUGACUUGAGCUGUCUCCGAUCGAGCCAUCAGAAGGGACUGGAA
MS2 coat protein [2]; [9]
  apparent Kd: 30 nM
MS2 coat protein [2]; [10]
  apparent Kd: 27.8 nM

## CGGUGAUAUGAAGGAUAUGCACAUGAGGAUCACCCAUGUAACCACUAGAACAAAACGUAGUAACCGCAGAAGGUCAGCAGUAGU
MS2 coat protein [2]; [7]
  apparent Kd: 23.6 nM
MS2 coat protein [2]; [8]
  apparent Kd: 14.5 nM

## UUUUACGCAAGUAAUUCCCGGGAACCGGAUACCAGCUCCUCCAACAGCCCUUGGCAGCCGACCACAUGAGGAUCACCCAUGUUUC
MS2 coat protein [2]; [5]
  apparent Kd: 11.7 nM
MS2 coat protein [2]; [6]
  apparent Kd: 19.3 nM

## CCACGACUAGGAUAUACCUAUGUUCACUCGUGAUCAAGGACACAUGAGGAUCACCCAUGUAGAAGGAGUCGCUA
MS2 coat protein [2]; [9]
  apparent Kd: 8.84 nM
MS2 coat protein [2]; [10]
  apparent Kd: 10.6 nM

## UACAAAUAUCAUUACAUGAGGAUCACCCAUGUGGGACGUCGUAGAAGGGAGAUUCAAAUACAAGCUCAGGAUAUACAACUUCUG
MS2 coat protein [2]; [7]
  apparent Kd: 181 nM
MS2 coat protein [2]; [8]
  apparent Kd: 80.1 nM

## CACUGACAACGAGGAUAUGGUCGAGCCAGACAUGAGGAUCACCCAUGUAUCGAAAGCAAUAAACUCCAGAAGGCGUAACAGUUG
MS2 coat protein [2]; [7]
  apparent Kd: 10.4 nM
MS2 coat protein [2]; [8]
  apparent Kd: 11.6 nM

## CCGGCGGAAGGAUAUUGCGAUGACCACAUGAGGAUCACCCAUGUCAACUUGAUCCGGGUACAAGAAGGUCCAGCGA
MS2 coat protein [2]; [9]
  apparent Kd: 19.3 nM
MS2 coat protein [2]; [10]
  apparent Kd: 15.9 nM

## CAAUGCGGUUAGGAUACCAGCGACACACACUUCUCACAACACAUGAGGAUCACCCAUGUCCGCCCUUGGCAGCCUUGACUAAGGU
MS2 coat protein [2]; [5]
  apparent Kd: 30.1 nM
MS2 coat protein [2]; [6]
  apparent Kd: 146 nM

## UCCCGCUGCACAGGAUAUUGGAAAAUACAUGAGGAUCACCCAUGUGCUUAUAUGAGGUCUGCCUCCAAGAAGGGUGAGAUAAUC
MS2 coat protein [2]; [9]
  apparent Kd: 113 nM
MS2 coat protein [2]; [10]
  apparent Kd: 89.6 nM

Reference: the EternaBench riboswitch data
